Reference: ChEMBL document CHEMBL3525906, “A comprehensive assessment of repaglinide metabolic pathways: impact of choice of in vitro system and relative enzyme contribution to in vitro clearance” (Drug Metab Dispos, 2012)

Experiments:
Cytochrome P450 3A5 [1] = target: T1, Cytochrome P450 3A5 (Homo sapiens, UniProt P20815); assay: Unbound intrinsic clearance in human recombinant CYP3A5 expressed in insect cells assessed as enzyme-mediated 3'-hydroxy repaglinide formation per nanomole of protein at 0.5 to 150 uM by LC-MS/MS method; type: ADME
T1 sequence (P20815 whole entry): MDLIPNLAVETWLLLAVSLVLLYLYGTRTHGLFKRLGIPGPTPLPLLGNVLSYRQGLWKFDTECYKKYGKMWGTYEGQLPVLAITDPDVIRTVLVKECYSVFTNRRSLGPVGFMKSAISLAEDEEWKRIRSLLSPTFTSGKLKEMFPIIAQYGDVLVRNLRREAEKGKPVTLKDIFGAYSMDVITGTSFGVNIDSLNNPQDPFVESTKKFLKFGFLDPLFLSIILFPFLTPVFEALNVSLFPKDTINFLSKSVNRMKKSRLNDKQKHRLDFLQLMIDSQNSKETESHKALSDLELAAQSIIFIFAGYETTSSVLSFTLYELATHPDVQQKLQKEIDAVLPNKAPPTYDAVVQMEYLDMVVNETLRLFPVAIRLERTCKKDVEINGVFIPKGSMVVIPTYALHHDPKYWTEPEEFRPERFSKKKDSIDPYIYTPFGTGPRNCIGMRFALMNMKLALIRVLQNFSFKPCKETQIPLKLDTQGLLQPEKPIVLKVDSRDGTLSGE

Homo sapiens [2] = species on record: Homo sapiens; assay: Drug metabolism in human patient assessed as fold change in metabolite M2/M4 AUC ratio at 0.25 mg co-treated with montelukast relative to montelukast non-treated patient; type: ADME, organism-based; conditions: in vivo
[3] = Unbound intrinsic clearance in human hepatic S9 fraction assessed as 2-despiperidyl-2-amino repaglinide formation measured per mg of protein at 0.5 to 150 uM by LC-MS/MS method; type: ADME, tissue-based, Liver; conditions: s9, 150 µM
Homo sapiens [4] = species on record: Homo sapiens; assay: Drug metabolism in human patient assessed as fold change in metabolite M2/M1 AUC ratio at 0.25 mg co-treated with montelukast relative to montelukast non-treated patient; type: ADME, organism-based; conditions: in vivo
Cytochrome P450 3A5 [5] = target: T1, Cytochrome P450 3A5; assay: Activity of human recombinant CYP3A5 expressed in insect cells assessed as enzyme-mediated 3'-hydroxy repaglinide formation by LC-MS/MS method; type: ADME
In short: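 Recombinant P450 (CYP2C8 50, CYP3A4 30, CYP3A5 100; units not given) incubated 10 min at 37°C with repaglinide (8 concentrations, 0.5–150 μM) in 0.1 M phosphate pH 7.4, 10 mM MgCl2, NADPH-regenerating system (1 mM NADP+, isocitrate/isocitrate dehydrogenase). Quenched with ice-cold methanol plus indomethacin internal standard. M1, M2, M4 quantified by LC-MS/MS against authentic standards. Michaelis-Menten fit; mean ± SD, n=3.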

Liver microsome [6] = assay: Drug metabolism in human liver microsomes assessed as 2-despiperidyl-2-amino repaglinide formation by LC-MS/MS method; type: ADME
Liver microsome [7] = assay: Drug metabolism in human liver microsomes assessed as glucuronide formation measured per mg of protein at 0.5 to 150 uM by LC-MS/MS method; type: ADME
Homo sapiens [8] = species on record: Homo sapiens; assay: Drug metabolism in human patient assessed as fold change in metabolite M2/M4 AUC ratio at 0.25 mg co-treated with telithromycin relative to telithromycin non-treated patient; type: ADME, organism-based; conditions: in vivo
Homo sapiens [9] = species on record: Homo sapiens; assay: Ratio of AUC in human patient at 0.25 mg to AUC in human patient at 0.25 mg co-treated with gemfibrozil on various time intervals; type: ADME, organism-based; conditions: in vivo
[10] = Unbound intrinsic clearance in human hepatic S9 fraction assessed as 3'-hydroxy repaglinide formation measured per mg of protein at 0.5 to 150 uM by LC-MS/MS method; type: ADME, tissue-based, Liver; conditions: s9, 150 µM
[11] = Unbound intrinsic clearance in human hepatic S9 fraction assessed as 2-despiperidyl-2-(5-carboxypentylamine) repaglinide formation measured per mg of protein at 0.5 to 150 uM by LC-MS/MS method; type: ADME, tissue-based, Liver; conditions: s9, 150 µM

CL free (Cytochrome P450 3A5 [1]): 0.19 µL/min/nmol
fold change (FC) (Homo sapiens [2]): 0.98
CL free [3]: 0.76 µL/min/mg
fold change (FC) (Homo sapiens [4]): 1.1
Km (Cytochrome P450 3A5 [5]): ≥ 150 µM
Km (Liver microsome [6]): 47 µM
Vmax (Liver microsome [7]): 170 pmol/min/mg
fold change (FC) (Homo sapiens [8]): 0.8
Ratio (Homo sapiens [9]): 5
CL free [10]: 2.7 µL/min/mg
CL free [11]: 3.7 µL/min/mg
Structure (SMILES): CCOc1cc(CC(=O)N[C@@H](CC(C)C)c2ccccc2N2CCCCC2)ccc1C(=O)O [REPAGLINIDE]
